{"data": "Published values collected from several papers", "target": "Serine/threonine-protein kinase Nek5 (NEK5, Homo sapiens, UniProt Q6P3R8)", "Residues used in one study (Q6P3R8 1-708)": "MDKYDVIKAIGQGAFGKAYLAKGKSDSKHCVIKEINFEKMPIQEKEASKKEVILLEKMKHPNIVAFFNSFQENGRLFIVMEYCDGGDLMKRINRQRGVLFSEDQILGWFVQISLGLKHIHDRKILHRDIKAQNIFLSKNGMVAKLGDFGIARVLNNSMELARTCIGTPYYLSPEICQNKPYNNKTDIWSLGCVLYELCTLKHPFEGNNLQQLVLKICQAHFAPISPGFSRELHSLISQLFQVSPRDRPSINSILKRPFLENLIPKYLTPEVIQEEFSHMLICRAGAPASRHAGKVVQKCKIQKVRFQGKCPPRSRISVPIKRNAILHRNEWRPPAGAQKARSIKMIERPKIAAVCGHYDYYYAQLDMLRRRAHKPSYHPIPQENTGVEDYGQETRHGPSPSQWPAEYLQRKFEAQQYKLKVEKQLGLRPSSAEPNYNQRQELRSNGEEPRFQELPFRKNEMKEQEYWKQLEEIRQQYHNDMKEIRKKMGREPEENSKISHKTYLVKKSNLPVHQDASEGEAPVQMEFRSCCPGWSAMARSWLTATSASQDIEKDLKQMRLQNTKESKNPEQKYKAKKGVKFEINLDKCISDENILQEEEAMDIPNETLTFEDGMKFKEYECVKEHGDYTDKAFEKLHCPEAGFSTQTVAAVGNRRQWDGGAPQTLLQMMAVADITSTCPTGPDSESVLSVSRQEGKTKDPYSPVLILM", "note": "Protocols differ between the studies behind these lines."}
{"Structure (SMILES)": "COc1cnc(Nc2cccc(S(N)(=O)=O)c2)nc1N1CCN(c2ccccc2)C(=O)C1", "assay": "binding, competition with immobilised ligand", "conditions": "1 µM", "remaining binding": "88%"}
{"Structure (SMILES)": "O=C(c1ccc(Nc2ncc(Cl)c(-c3cc4ccccc4s3)n2)cc1)N1CCC(N2CCCC2)CC1", "assay": "binding, competition with immobilised ligand", "conditions": "1 µM", "remaining binding": "0%"}
{"Structure (SMILES)": "CN(CCCC(F)(F)F)c1nccc(-c2cnn3ncccc23)n1", "assay": "binding", "conditions": "1 µM", "remaining binding": "100%"}
{"Structure (SMILES)": "COc1ccc2c(O[C@@H]3C[C@H]4C(=O)N[C@]5(C(=O)O)CC5/C=C\\CCCCC[C@H](NC(=O)OC5CCCC5)C(=O)N4C3)cc(-c3csc(NC(=O)C(C)C)n3)nc2c1C (stereo partly drawn)", "assay": "cell-free assay, competition with immobilised ligand", "conditions": "1 µM", "remaining binding": "98%"}
{"Structure (SMILES)": "N[C@H]1CCN(c2nccc(-c3cnn4ncccc34)n2)C1", "assay": "binding", "conditions": "1 µM", "remaining binding": "87%"}
{"Structure (SMILES)": "Cc1cc(NC(=O)c2cccc(S(F)(F)(F)(F)F)c2)cc(-n2ccn3nc(-c4cccnc4)cc23)c1", "assay": "cell-free assay, competition with immobilised ligand", "conditions": "1 µM", "remaining binding": "86.8%"}
{"Structure (SMILES)": "c1cnn2ncc(-c3ccnc(N4CCC45COC5)n3)c2c1", "assay": "binding", "conditions": "1 µM", "remaining binding": "97%"}
{"Structure (SMILES)": "O=C(Nc1cccnn1)N1CCC(=Cc2cccc(Oc3ccc(C(F)(F)F)cn3)c2)CC1", "assay": "cell-free assay, competition with immobilised ligand", "conditions": "1 µM", "remaining binding": "97%"}
{"Structure (SMILES)": "O=C(c1ccc(Nc2ncc(Cl)c(-c3ccc(Cl)s3)n2)cc1)N1CCC(N2CCCC2)CC1", "assay": "binding, competition with immobilised ligand", "conditions": "1 µM", "remaining binding": "0%"}
{"Structure (SMILES)": "O=C(Nc1c[nH]nc1C(=O)NC1CCNCC1)c1cc(F)cc(F)c1", "assay": "binding, competition with immobilised ligand", "conditions": "1 µM", "remaining binding": "95%"}
{"Structure (SMILES)": "O=C(NCCCN1CCOCC1)c1ccc(Nc2nccc(-c3cc4ccccc4s3)n2)cc1", "assay": "binding, competition with immobilised ligand", "conditions": "1 µM", "remaining binding": "4.4%"}
{"Structure (SMILES)": "FC(F)(F)c1ccc2c(c1)nc(-c1cccnc1)n2C1CC1", "assay": "cell-free assay, competition with immobilised ligand", "conditions": "1 µM", "remaining binding": "100%"}
{"Structure (SMILES)": "FC(F)(F)Oc1cccc(-c2cnc3ccc(-c4ccncc4)nn23)c1", "assay": "cell-free assay, competition with immobilised ligand", "conditions": "5 µM", "remaining binding": "74%"}
{"Structure (SMILES)": "C[C@H](NC(=O)c1cnc2n1[C@](C)(Cc1ccc(C#N)cc1)C(=O)N2c1cc(Cl)c(F)c(Cl)c1)C(=O)NC1(c2ccccn2)CC1", "assay": "cell-free assay, competition with immobilised ligand", "conditions": "1 µM", "remaining binding": "100%"}
{"Structure (SMILES)": "F[C@@H]1CCN(c2nccc(-c3cnn4ncccc34)n2)C1", "assay": "binding", "conditions": "1 µM", "remaining binding": "100%"}
{"Structure (SMILES)": "c1cncc(-c2cccc(Nc3nccc(NC4CCCCC4)n3)c2)c1", "assay": "binding, competition with immobilised ligand", "conditions": "10 µM", "remaining binding": "49%"}
{"Structure (SMILES)": "CNC(=O)[C@@H]1CC[C@@H](n2c(-c3ccc4cnccc4c3)nc3ccc(C(=O)NCc4cccc(C(N)=O)c4)cc32)C1", "assay": "binding, competition with immobilised ligand", "conditions": "1 µM", "remaining binding": "100%"}
{"Structure (SMILES)": "C[C@@H]1CCN(c2nccc(-c3cnn4ncccc34)n2)C1", "assay": "binding", "conditions": "1 µM", "remaining binding": "100%"}
{"Structure (SMILES)": "Cn1nc(C(F)(F)F)cc1-c1cnc(N2CCc3cc(S(=O)(=O)Nc4c(F)cc(Cl)cc4F)cc(N4CCCC4=O)c32)nc1", "assay": "cell-free assay, competition with immobilised ligand", "conditions": "1 µM", "remaining binding": "86%"}
{"Structure (SMILES)": "CN(c1nccc(-c2cnn3ncccc23)n1)C1CC1", "assay": "binding", "conditions": "1 µM", "remaining binding": "100%"}
{"Structure (SMILES)": "C[C@@H](c1ccc(-n2cnc3c(N)ncnc32)cc1)N1CCc2nn(C)c(Cc3ccccc3)c2C1=O", "assay": "binding, competition with immobilised ligand", "conditions": "0.1 µM", "remaining binding": "92%"}
